Assay results taken from ChEMBL document CHEMBL3351898, “4-Aminoquinoline-pyrimidine hybrids: synthesis, antimalarial activity, heme binding and docking studies” (Eur J Med Chem, 2015).
Active and inactive are the calls of the source. The calls are words filed in the database; no cut-off is given here.

Legend:
Plasmodium falciparum [1] = assay: Antimalarial activity against chloroquine-sensitive Plasmodium falciparum D6 assessed as inhibition of parasite growth after 72 hrs by parasite LDH release assay; type: functional, organism-based; conditions: D6, 72 h
How it was run: (§1)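 Asexual P. falciparum cultures at 2% parasitemia and 2% hematocrit in RPMI 1640 with 10% human serum and amikacin were added to serially diluted compound. Plates were incubated 72 h at 37 °C under 90% N2/5% O2/5% CO2. Growth was read by pLDH: Malstat reagent 30 min at room temperature, then NBT/PES 1 h in the dark. IC50 taken from dose-response curves; chloroquine and pyrimethamine controls.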

[2] = Selectivity index, ratio of IC50 for African green monkey Vero cells to IC50 for chloroquine-sensitive Plasmodium falciparum D6; type: toxicity, cell-based; conditions: read-out: Ratio IC50
How it was run: (§2)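 Vero cells seeded at 25,000 cells/well and grown 24 h, then exposed to a range of compound concentrations for 48 h. Viability measured by Neutral Red uptake; IC50 from dose-response curves. SI calculated as Vero IC50 divided by antiplasmodial IC50 for the named strain.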

Plasmodium falciparum [3] = assay: Antimalarial activity against chloroquine-resistant Plasmodium falciparum W2 assessed as inhibition of parasite growth after 72 hrs by parasite LDH release assay; type: functional, organism-based; conditions: W2, 72 h; how it was run: as §1
[4] = Selectivity index, ratio of IC50 for African green monkey Vero cells to IC50 for chloroquine-resistant Plasmodium falciparum W2; type: toxicity, cell-based; conditions: read-out: Ratio IC50; how it was run: as §2
Vero [5] = assay: Cytotoxicity against African green monkey Vero cells after 72 hrs by neutral red assay; type: cell-based, Chlorocebus sabaeus; conditions: in the assay text read “after 48 hrs” for “after 72 hrs”
How it was run: (§3)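 Vero cells (monkey kidney […]) were seeded at 25,000 cells/well and incubated 24 h, then exposed to a range of compound concentrations for 48 h. Viable cells were counted by Neutral Red assay, and IC50 was obtained from dose-response curves.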

[6] = Resistance index, ratio of IC50 for chloroquine-resistant Plasmodium falciparum W2 to IC50 for chloroquine-sensitive Plasmodium falciparum D6; type: functional
Vero [7] = assay: Cytotoxicity against African green monkey Vero cells up to 20 uM after 72 hrs by neutral red assay; type: cell-based; conditions: chlorocebus sabaeus, 48 h, in the assay text read “48 hrs” for “72 hrs”; how it was run: as §3
Plasmodium falciparum [8] = assay: Antimalarial activity against chloroquine-resistant Plasmodium falciparum W2 assessed as inhibition of parasite growth up to 19 uM after 72 hrs by parasite LDH release assay; type: functional, organism-based; how it was run: as §1
Plasmodium berghei [9] = assay: Antimalarial activity against Plasmodium berghei infected in mouse assessed as reduction in parasitemia at 100 mg/kg/day, po dosed on days 0, 1 and 2 post infection measured on day 5; type: functional; conditions: 120 h
How it was run: (§4)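 P. berghei-infected mice were given the compound orally at 11.1, 33.3 or 100 mg/kg × 3 days. Vehicle and chloroquine groups were included. Parasitemia was read on days 5 and 7, and % suppression was calculated with mean parasitemia in the vehicle control taken as 100%. Mean survival time was also recorded.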

Plasmodium berghei [10] = assay: Antimalarial activity against Plasmodium berghei infected in mouse assessed as reduction in parasitemia at 100 mg/kg/day, po dosed on days 0, 1 and 2 post infection measured on day 7; type: functional; conditions: 168 h; how it was run: as §4
Plasmodium berghei [11] = assay: Antimalarial activity against Plasmodium berghei infected in mouse assessed as mean survival time at 100 mg/kg/day, po dosed on days 0, 1 and 2 post infection; type: functional
How it was run: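 P. berghei-infected mice dosed orally with test agent at 11.1, 33.3 or 100 mg/kg, once daily for 3 days; vehicle and chloroquine controls. Mean survival time recorded; parasitemia on days 5 and 7 expressed as % suppression, taking mean vehicle-control parasitemia as 100%.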

Heme [12] = assay: Binding affinity to monomeric heme (unknown origin) assessed as binding constant at pH 5.6
How it was run: (§5)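 Hematin in 40% DMSO (monomeric heme, Soret band 402 nm) was titrated with compound in 0.02 M HEPES pH 7.4 or 0.02 M MES pH 5.6. Association constants (log K) were calculated from the titration data, and stoichiometry was taken from a Job's plot of absorbance at 402 nm against compound mole fraction.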

Heme [13] = assay: Binding affinity to monomeric heme (unknown origin) assessed as binding constant at pH 7.4; how it was run: as §5
mu-oxodimeric heme = assay: Binding affinity to mu-oxo-heme (unknown origin) assessed as binding constant at pH 5.8
How it was run: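 μ-Oxo-dimeric heme in 20 mM phosphate buffer pH 5.8 was titrated with compound, following the decrease in absorbance at 362 nm. The log K was derived from the titration, and stoichiometry came from a Job's plot.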

Heme [14] = assay: Binding affinity to heme (unknown origin) assessed as reduction in Fe(3+) intensity
Heme [15] = assay: Binding affinity to heme (unknown origin) assessed as reduction in Fe(3+) intensity at pH 7.4
Heme [16] = assay: Binding affinity to heme (unknown origin) assessed as reduction in Fe(3+) intensity at pH 5.6
[17] = Chlorocebus sabaeus, Vero, 48 h, read-out: IC50

## COc1cc(Nc2ccnc(NCCCCNc3ccnc4cc(Cl)ccc34)n2)cc(OC)c1
Plasmodium falciparum [1]
  IC50: 44 nM
[2]
  selectivity ratio: 285
Plasmodium falciparum [3]
  IC50: 120 nM
[4]
  selectivity ratio: 104
Vero [5]; [17]
  IC50: 12500 nM
[6]
  Ratio IC50: 2.72

## Cc1ccc(Nc2ccnc(NCCCNc3ccnc4cc(Cl)ccc34)n2)cc1
Plasmodium falciparum [1]
  IC50: 153 nM
[2]
  selectivity ratio: 121
Plasmodium falciparum [3]
  IC50: 346 nM
[4]
  selectivity ratio: 53.4
Vero [5]; [17]
  IC50: 18500 nM
[6]
  Ratio IC50: 2.26

## COc1ccc(Nc2ccnc(NCCNc3ccnc4cc(Cl)ccc34)n2)cc1
Plasmodium falciparum [1]
  IC50: 40 nM
[2]
  selectivity ratio: > 500
Plasmodium falciparum [3]
  IC50: 241 nM
[4]
  selectivity ratio: > 83
Vero [5]; vero
  IC50: Not Active
Vero [7]
  Activity: Non-toxic
[6]
  Ratio IC50: 6.03

## COc1ccc(Nc2ccnc(NCCCCNc3ccnc4cc(Cl)ccc34)n2)cc1
Plasmodium falciparum [1]
  IC50: 50 nM
[2]
  selectivity ratio: 223
Plasmodium falciparum [3]
  IC50: 67 nM
[4]
  selectivity ratio: 166
Vero [5]; [17]
  IC50: 11100 nM
[6]
  Ratio IC50: 1.34

## Cc1ccc(Nc2ccnc(NCCNc3ccnc4cc(Cl)ccc34)n2)cc1
Plasmodium falciparum [1]
  IC50: 101 nM
[2]
  selectivity ratio: 135
Plasmodium falciparum [3]
  IC50: 143 nM
[4]
  selectivity ratio: 95.1
Vero [5]; [17]
  IC50: 13600 nM
[6]
  Ratio IC50: 1.41

## Clc1ccc2c(NCCNc3nccc(Nc4ccc(Br)cc4)n3)ccnc2c1
Plasmodium falciparum [1]
  IC50: 37 nM
[2]
  selectivity ratio: > 541
Plasmodium falciparum [3]
  IC50: 136 nM
[4]
  selectivity ratio: > 147
Vero [5]; vero
  IC50: Not Active
Vero [7]
  Activity: Non-toxic
[6]
  Ratio IC50: 3.67

## Cc1ccc(Nc2ccnc(NCCCCNc3ccnc4cc(Cl)ccc34)n2)cc1
Plasmodium falciparum [1]
  IC50: 138 nM
[2]
  selectivity ratio: 140
Plasmodium falciparum [3]
  IC50: 518 nM
[4]
  selectivity ratio: 37.2
Vero [5]; [17]
  IC50: 19300 nM
[6]
  Ratio IC50: 3.75

## Clc1ccc2c(NCCCNc3nccc(Nc4ccccc4)n3)ccnc2c1
Plasmodium falciparum [1]
  IC50: 19 nM
[2]
  selectivity ratio: 676
Plasmodium falciparum [3]
  IC50: 144 nM
[4]
  selectivity ratio: 89.2
Vero [5]; [17]
  IC50: 12800 nM
[6]
  Ratio IC50: 7.57

## Clc1ccc2c(NCCCCNc3nccc(Nc4ccc(Br)cc4)n3)ccnc2c1
Plasmodium falciparum [1]
  IC50: 47 nM
[2]
  selectivity ratio: 214
Plasmodium falciparum [3]
  IC50: 63 nM
[4]
  selectivity ratio: 159
Vero [5]; [17]
  IC50: 10000 nM
[6]
  Ratio IC50: 1.34

## Clc1ccc(Nc2ccnc(NCCCCNc3ccnc4cc(Cl)ccc34)n2)cc1
Plasmodium falciparum [1]
  IC50: 44 nM
[2]
  selectivity ratio: 251
Plasmodium falciparum [3]
  IC50: 52 nM
[4]
  selectivity ratio: 212
Vero [5]; [17]
  IC50: 11000 nM
[6]
  Ratio IC50: 1.18

## CCc1nc(N)nc(N)c1-c1ccc(Cl)cc1
Plasmodium falciparum [8]
  growth inhibition (GI): inactive

## CCN(CC)CCCC(C)Nc1ccnc2cc(Cl)ccc12 (configuration not stated) [CHLOROQUINE]
Vero [5]; vero
  IC50: Not Active
Vero [7]
  Activity: Non-toxic
Plasmodium berghei [9]
  inhibition in vivo at 100 mg/kg/day: 100%
Plasmodium berghei [10]
  inhibition in vivo at 100 mg/kg/day: 100%
Plasmodium berghei [11]
  MST: 26.2 days

## Clc1ccc2c(NCCCCNc3nccc(Nc4ccccc4)n3)ccnc2c1
Plasmodium falciparum [1]
  IC50: 44 nM
[2]
  selectivity ratio: 326
Plasmodium falciparum [3]
  IC50: 403 nM
[4]
  selectivity ratio: 35.5
Vero [5]; [17]
  IC50: 14300 nM
[6]
  Ratio IC50: 9.15

## Fc1ccc(Nc2ccnc(NCCCCNc3ccnc4cc(Cl)ccc34)n2)cc1
Plasmodium falciparum [1]
  IC50: 3200 nM
[2]
  selectivity ratio: > 6.25
Plasmodium falciparum [3]
  IC50: 5830 nM
[4]
  selectivity ratio: > 3.43
Vero [5]; vero
  IC50: Not Active
Vero [7]
  Activity: Non-toxic
[6]
  Ratio IC50: 1.82

## Clc1ccc(Nc2ccnc(NCCNc3ccnc4cc(Cl)ccc34)n2)cc1
Plasmodium falciparum [1]
  IC50: 47 nM
[2]
  selectivity ratio: 335
Plasmodium falciparum [3]
  IC50: 46 nM
[4]
  selectivity ratio: 342
Vero [5]; [17]
  IC50: 15800 nM
[6]
  Ratio IC50: 0.978
Heme [12]
  log K: 5.51
Heme [13]
  log K: 5.04
mu-oxodimeric heme
  log K: 5.12
Heme [14]
  Activity: Active
Heme [15]
  Activity: Active
Heme [16]
  Activity: Active

## Clc1ccc(Nc2ccnc(NCCCNc3ccnc4cc(Cl)ccc34)n2)cc1
Plasmodium falciparum [1]
  IC50: 47 nM
[2]
  selectivity ratio: 286
Plasmodium falciparum [3]
  IC50: 445 nM
[4]
  selectivity ratio: 30.2
Vero [5]; [17]
  IC50: 13400 nM
[6]
  Ratio IC50: 9.46

## Clc1ccc2c(NCCNc3nccc(Nc4ccccc4)n3)ccnc2c1
Plasmodium falciparum [1]
  IC50: 1510 nM
[2]
  selectivity ratio: > 13.2
Plasmodium falciparum [3]
  IC50: 1530 nM
[4]
  selectivity ratio: > 13.1
Vero [5]; vero
  IC50: Not Active
Vero [7]
  Activity: Non-toxic
[6]
  Ratio IC50: 1.05

## COc1cc(Nc2ccnc(NCCCNc3ccnc4cc(Cl)ccc34)n2)cc(OC)c1
Plasmodium falciparum [1]
  IC50: 38 nM
[2]
  selectivity ratio: 340
Plasmodium falciparum [3]
  IC50: 107 nM
[4]
  selectivity ratio: 121
Vero [5]; [17]
  IC50: 12900 nM
[6]
  Ratio IC50: 2.81

## Clc1ccc2c(NCCCNc3nccc(Nc4ccc(Br)cc4)n3)ccnc2c1
Plasmodium falciparum [1]
  IC50: 49 nM
[2]
  selectivity ratio: 228
Plasmodium falciparum [3]
  IC50: 47 nM
[4]
  selectivity ratio: 237
Vero [5]; [17]
  IC50: 11200 nM
[6]
  Ratio IC50: 0.95

## Fc1ccc(Nc2ccnc(NCCNc3ccnc4cc(Cl)ccc34)n2)cc1
Plasmodium falciparum [1]
  IC50: 6020 nM
[2]
  selectivity ratio: > 3.32
Plasmodium falciparum [3]
  IC50: 9990 nM
[4]
  selectivity ratio: > 2
Vero [5]; vero
  IC50: Not Active
Vero [7]
  Activity: Non-toxic
[6]
  Ratio IC50: 1.65

## Fc1ccc(Nc2ccnc(NCCCNc3ccnc4cc(Cl)ccc34)n2)cc1
Plasmodium falciparum [1]
  IC50: 28 nM
[2]
  selectivity ratio: 490
Plasmodium falciparum [3]
  IC50: 94 nM
[4]
  selectivity ratio: 146
Vero [5]; [17]
  IC50: 13700 nM
[6]
  Ratio IC50: 3.35

## COc1ccc(Nc2ccnc(NCCCNc3ccnc4cc(Cl)ccc34)n2)cc1
Plasmodium falciparum [1]
  IC50: 40 nM
[2]
  selectivity ratio: 333
Plasmodium falciparum [3]
  IC50: 81 nM
[4]
  selectivity ratio: 165
Vero [5]; [17]
  IC50: 13300 nM
[6]
  Ratio IC50: 2.02
